# Screening data deposited in PubChem BioAssay by several laboratories.
# Only some compounds are listed: those with a hit (about 2.2% of all), similar ones and a draw of the others.
# 697 NFkB inh: inhibitors of PMA/ionomycin-induced NF-kB reporter, 697 cells, primary screen, B-cell NF-kB inhibitor project, cell-based, luminescence, uHTS | 697 B-cell NF-kB luciferase reporter, 16 h | inhibition, % at 4 µM | hit rate 0.33% among 330,000; in the data active = inhibition above about 35%
# FGF22 binding: binders of human FGF22 protein, primary screen, FGF22 synaptogenesis inhibitor project, biophysical, thermal shift, single point; recombinant FGF22 thermal shift, SYPRO orange fluorescence; percent of sucrose octasulfate shift, DMSO zero; activity (Tm shift, normalised), % at 9.99 µM; hit rate 1.5% among 340,000; AID 651658, 2012;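 active = mean Tm shift, scaled 0 neutral to 100 positive control, at about 1.3% or above, every replicate too, limit read from the data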
# Target sequence (Q9HCT0 whole entry, looked up): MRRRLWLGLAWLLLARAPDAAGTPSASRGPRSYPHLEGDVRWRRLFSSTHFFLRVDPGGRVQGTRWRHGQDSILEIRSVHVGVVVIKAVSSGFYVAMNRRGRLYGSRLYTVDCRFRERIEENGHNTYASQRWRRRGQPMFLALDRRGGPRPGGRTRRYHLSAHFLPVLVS
# miR122 inh: miR-122 Renilla sensor signal increase in Huh7, primary screen, miR-122 inhibitor project, cell-based, single point, plate reader; Huh7 miR-122 Renilla luciferase sensor, 48 h; neutral wells = 0, positive control = 100; activation (reporter increase), % at 12.5 µM; hit rate 0.3% among 340,000; AID 602342, 2012;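 active = mean replicate activation score at least 90 and every replicate individually at or above 90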;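 note: higher luciferase means less miR-122 activity so hits act as miR-122 inhibitors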
# Jurkat NFkB inh: inhibitors of induced NF-kB luciferase reporter, primary screen, TCR NF-kB activation inhibitor project, cell-based, luminescence, uHTS; inhibition, % at 4 µM; hit rate 0.53% among 330,000; AID 435003, 2010; Jurkat, PMA/ionomycin-induced NF-kB luciferase reporter; in the data active = inhibition above about 50%
# NR2E3 ag-1: inhibitors of NR2E3-RetCOR corepressor binding, primary screen, NR2E3 agonist project, biochemical, TR-FRET, GST-NR2E3, biotin-RetCOR. Photoreceptor-specific nuclear receptor (Homo sapiens), Q9Y5X4. 1536-well. inhibition of corepressor binding, % at 4.78 µM. hit rate 0.12% among 320,000;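 active = percent inhibition above the cutoff of mean plus 3 SD of all tested compounds, set per screening campaign, cut at about 20% in these data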;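 note: 0% = DMSO wells and 100% = biotin wells as full block of FRET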
# Target sequence (Q9Y5X4 whole entry, looked up): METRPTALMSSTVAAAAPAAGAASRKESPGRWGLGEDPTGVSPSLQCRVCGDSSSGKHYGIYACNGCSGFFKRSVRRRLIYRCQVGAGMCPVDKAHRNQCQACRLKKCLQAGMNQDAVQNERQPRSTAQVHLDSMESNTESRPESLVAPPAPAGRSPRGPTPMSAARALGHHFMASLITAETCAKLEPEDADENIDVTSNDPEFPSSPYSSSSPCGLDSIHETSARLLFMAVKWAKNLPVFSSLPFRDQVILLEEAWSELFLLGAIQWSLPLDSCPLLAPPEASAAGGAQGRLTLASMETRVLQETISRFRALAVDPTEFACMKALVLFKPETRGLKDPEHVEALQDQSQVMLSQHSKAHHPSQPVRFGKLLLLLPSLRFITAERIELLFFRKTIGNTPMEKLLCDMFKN
#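 Material: NR2E3–RetCOR corepressor complex / Incubation: Compound–protein incubation for 5 h at 4 °C / Dosing: compound at 4.8 µM, single dose / Detection: time-resolved FRET / Benchmarks: high control biotin, low control 0.6% DMSO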
# NR2E3 ag-2: NR2E3 agonists in two-hybrid cells, primary screen, cell-based, luminescence, CHO-S, Gal4-NCOR/VP16-NR2E3; Photoreceptor-specific nuclear receptor (Homo sapiens), Q9Y5X4; luciferase; inhibition of corepressor binding, % at 3.98 µM; hit rate 0.35% among 360,000;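 active = inhibition above the mean of all tested compounds plus 3 SD, cut at about 70% in these data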;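 note: 0% = DMSO with NR2E3 transfected cells and 100% = cells lacking NR2E3 construct; higher means lower luciferase signal from less NR2E3 corepressor binding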
# Jurkat NFkB conf: PMA/ionomycin-induced NF-kB reporter inhibitors, Jurkat retest, confirmation, T-cell NF-kB inhibitor project, cell-based, luminescence, single concentration. shares compounds with Jurkat NFkB inh. Jurkat NF-kB luciferase, 16 h. inhibition, % at 4 µM. hit rate 27% among 2,700. AID 435020, 2010;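 active = inhibition reaching about 45% at 4 µM in either replicate, limit read from the data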;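 note: plate controls were PMA/ionomycin stimulated DMSO wells for no effect and unstimulated DMSO wells for full effect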
# * hit, by the source's call; · = no result shown; [ ] = dose if it differs, or a comment.
SMILES,697 NFkB inh,FGF22 binding,miR122 inh,Jurkat NFkB inh,NR2E3 ag-1,NR2E3 ag-2,Jurkat NFkB conf
C[C@H]1CN([C@@H](C)CO)C(=O)c2cccc(NS(=O)(=O)c3cccs3)c2O[C@@H]1CN(C)C(=O)Nc1ccc2c(c1)OCO2,·,0.0,-1.6[16.7 µM],·,·,·,·
COC(=O)c1cccc(NC(=O)NC(=O)c2ccc(Cl)cc2)c1,-33.5,0.1,2.2,85.9*,3.6,-43.1,2.9
CC(C)N1C(=O)S/C(=C/c2ccc(Sc3nc4ccccc4[nH]3)o2)C1=O,-19.1,-0.1,·,34.2,5.1,42.8,·
CCOc1ccc(C(=O)Nc2cccc(C(C)=O)c2)cc1[N+](=O)[O-],30.4,42.8,-5.7,-1.6,-1.8,17.5,·
CCn1c(/C=C/Nc2ccccc2)[n+](CC)c2cc(Cl)c(Cl)cc21,-10.8,0.0,-3.6,70.5*,-1.2,12.4,-3.0
O=C(NCc1ccccc1Cl)c1cc([N+](=O)[O-])ccc1Cl,22.7,·,·,1.1,-4.6,9.0,·
O=C(c1ccccc1)N1CC2(C1)[C@H](c1ccccc1)[C@H](CO)N2C(=O)CC1CC1,·,-0.2,·,·,·,·,·
C#CCOCCOCCOCCNc1nc(N2CCN(C(=O)[C@H](CCCN=C(N)N)n3cc(C(N)[C@H](C)CC)nn3)CC2)nc(N2CCN(C(=O)[C@H](CCCN=C(N)N)n3cc(C(N)[C@@H](C)CC)nn3)CC2)n1 (stereo not given in full),-9.8,·,·,-3.3,·,-1.0,·
O=C(O)CSc1nnc2c(n1)[nH]c1ccccc12,-22.3,0.4,·,-38.6,-0.9,-14.5,·
CC1=Nc2ccccc2N=C(NC(=O)c2ccccc2)C1c1ccc(Cl)cc1 (stereo not given),-22.3,-0.1,-9.8,-8.7,3.2,-46.8,·
Cc1ncsc1C(=O)Nc1nc2c(s1)CCCC2,-64.0,-0.1,-4.2,-104.9,0.2,-134.0,·
COc1ccc(N=C2C(=Nc3ccc(OC)cc3)N(c3ccc(N(C)C)cc3)C(=S)N2c2ccc(OC)cc2)cc1,29.6,0.3,·,70.4*,3.9,-9.9,-40.9
Cc1noc(C)c1NC(=O)N(C)C[C@@H]1Oc2ncc(C#CC3CCCCC3)cc2C(=O)N([C@H](C)CO)C[C@H]1C,·,-0.1,-10.3[16.7 µM],·,·,·,·
CN(C)c1ccc(-c2nnc(-c3cccs3)o2)cc1,-237.8,0.2,·,-161.4,2.2,-162.8,-114.8
Cc1ccc(C(=O)N2CCN(S(=O)(=O)c3ccc(C)cc3)CC2)cc1,9.9,0.0,·,7.4,-2.3,18.2,·
O=C(NC1CCCc2c1cnn2-c1ccccc1F)c1ccncc1 (stereo not given),·,-0.1,-24.2,·,·,41.7,·
COCCNC(=S)N/N=C/c1ccccc1C(=O)O,14.0,·,6.5,9.6,0.8,13.2,·
CCCC(=O)N1C[C@H]2[C@@H](c3ccccc31)[C@H](CO)N2C(=O)Nc1ccccc1,·,0.7,-20.5[16.7 µM],·,·,·,·
C[C@@H]1CCCCO[C@H](CN(C)C(=O)CCCN(C)C)[C@H](C)CN([C@@H](C)CO)C(=O)c2cc(NC(=O)Nc3ccccc3)ccc2O1,·,-0.7,5.7[16.7 µM],·,·,·,·
CCOC(=O)COc1cc(=O)n(CC)c2ccccc12,25.7,·,-1.7,-0.1,-0.7,-17.5,·
C[C@H](CO)N1C[C@H](C)[C@@H](CN(C)Cc2ccc(-c3ccccc3)cc2)Oc2ccc(NS(=O)(=O)c3ccccc3)cc2CC1=O,·,-0.6,1.9[16.7 µM],·,·,·,·
COc1ccc(NC(=O)c2nc(S(=O)(=O)Cc3cccc(C)c3)ncc2Cl)c(OC)c1,-242.6,0.0,-6.8,53.8*,-3.1,23.1,-0.2
COc1ccc(N(C(=O)c2ccccc2C)S(=O)(=O)c2cccs2)cc1,-1.0,·,·,66.5*,4.0,-30.2,47.7
CCC(=O)N1CC2(C1)CN(Cc1ccccn1)[C@H](CO)c1[nH]c3cc(OC)ccc3c12,·,0.0,·,·,·,·,·
C(=C\c1ccccc1)/CSc1nnc(-c2ccccn2)n1Cc1ccco1,-30.2,·,·,50.0*,1.7,-76.2,7.3
SMILES,697 NFkB inh,FGF22 binding,miR122 inh,Jurkat NFkB inh,NR2E3 ag-1,NR2E3 ag-2,Jurkat NFkB conf
C[C@H](CO)N1C[C@H](C)[C@@H](CN(C)Cc2ccc(C(=O)Nc3ccccc3N)cc2)Oc2ccc(NC(=O)NC3CCCCC3)cc2CC1=O,·,0.0,16.6[16.7 µM],·,·,·,·
O=C(C[C@H]1C=C[C@H](NC(=O)CCN2CCCCC2)[C@@H](CO)O1)NCc1ccc(Cl)c(Cl)c1,·,-0.1,7.4[16.7 µM],·,·,·,·
CC(C)NC(=O)N1CC2(C1)[C@H](c1ccccc1)[C@@H](CO)N2C(=O)C1CCCC1,·,0.6,·,·,·,·,·
COc1cccc(Oc2cnc(N)nc2-c2ccc(OC)cc2O)c1,-47.8,·,76.9,50.3*,7.9,-77.1,15.4
C/C(=N\N=C1\NC(=O)C(Cc2ccccc2)S1)c1ccccc1 (stereo not given),10.3,0.1,·,-7.1,-1.9,26.2,·
CCOCCCNC(=O)c1cc2c(=O)n3cccc(C)c3nc2n1C,-11.8,-0.1,-1.0,58.0*,-3.3,3.1,44.0
CCn1cc(CNC(=O)c2ccc(OC3CCN(Cc4ccccn4)CC3)cc2)cn1,-17.3,-0.4,-0.3,17.0,1.7,-6.6,·
OCC1OC(n2cnc3c(NCCc4ccccc4)ncnc32)C(O)C1O (stereo not given),7.0,0.0,-2.0,-19.9,4.6,6.2,·
Cc1nc(Oc2ccccc2)c2ccccc2n1,-18.8,·,·,-13.9,1.1,-6.7,·
CCCNC(=O)N(C)C[C@@H]1Oc2ncc(-c3ccc(OC)cc3)cc2C(=O)N([C@@H](C)CO)C[C@@H]1C,·,-0.1,0.9[16.7 µM],·,·,·,·
O=C(CSc1ccccc1)Nc1ccc2c(c1)OCCO2,-16.8,0.0,-3.3,-166.9,0.7,-2.1,-80.8
O=C(CSc1nc2ccccc2o1)Nc1nc2ccccc2s1,-4.9,·,-9.8,-9.7,1.6,-84.8,·
Cc1ccsc1/C=N/NC(=S)NCc1ccccc1,-18.3,0.2,-3.9,-26.3,1.1,-45.2,·
CCOC(=O)N1CCN(C(=O)C2CCCN(Cc3nc(-c4ccc(Cl)cc4)oc3C)C2)CC1 (stereo not given),-12.3,0.0,-14.3,58.8*,0.1,13.8,54.6*
COCC#Cc1cnc2c(c1)C(=O)N([C@@H](C)CO)C[C@@H](C)[C@@H](CN(C)C(=O)C1CCCCC1)O2,·,0.0,10.3[16.7 µM],·,·,·,·
CC1=C(/C=C/C(C)=C/C=C/C(C)=C/C(=O)Nc2ccc(O)cc2)C(C)(C)CCC1,-246.5,0.6,2.6,63.0*,-3.1,8.3,-9.8
Cc1cc(NC(=O)c2cc(-c3ccncc3)nc3c(C)cccc23)no1,-26.2,·,20.1,51.6*,2.6,-65.0,23.1
O=C(Nc1nc2c(s1)CCCC2)c1ccc2ncsc2c1,-223.6,1.7*,-3.6,-182.8,1.8,-130.7,-86.2
O=[N+]([O-])c1ccc2c(c1)ncn2-c1ccccc1,·,·,·,·,-0.6,-4.0,·
Cc1cc(C)c(C)c(OC(=O)c2sc(Cl)nc2C)c1,-15.5,·,·,72.0*,-5.1,8.6,37.9
